In publication PMC6051889 (ACS chemical neuroscience, 2018):

What was measured:
[1] = IV doses 30–60 mg/kg, within 5 min, Male CD1 mice; cited from earlier work
[2] = Plasma stability, mouse plasma
[3] = Plasma pharmacokinetics in mice; type: in vivo; conditions: BALB/c mouse, IV
Procedure, shortened: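 Balb/c mice received a single IV or oral-gavage dose, with low-dose isoflurane restraint for gavage. Each mouse gave one time point: 3 mice per point, 10 time points. Blood was taken by cardiac puncture under deep isoflurane anaesthesia, and plasma was assayed for parent compound by validated LC-MS/MS.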

Row | Compound | in vivo antinociceptive activity (hotplate) [1] | remaining at 4 h, 50 μM [2] [%] | microsomal degradation (Microsomal stability; in the absence of NADPH) | material metabolized (Microsomal stability; mouse, rat and human NADPH-charged microsomes, 2 h, 0.50 μM) | time until completely consumed in plasma [3] [min]
1 | [D-Pen^2,D-Pen^5]-enkephalin [DPDPE] | demonstrated in vivo antinociceptive activity |  |  |  | 
2 | CC(C)C[C@H](NC(=O)[C@H](Cc1ccccc1)NC(=O)CNC(=O)CNC(=O)[C@@H](N)Cc1ccc(O)cc1)C(=O)O [Compound 1, Leu-enkephalin] |  | > 90 | slowly degraded | 38–50% | ≤ 5
